Measured values as given in the EternaBench riboswitch data.

Test system: MS2 coat protein
Experiment: apparent Kd, MS2 coat protein; higher = weaker binding; RNA-MaP array; FMN 200 µM where present
How it was run: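 Stalled E. coli RNA polymerase transcribed the designs on Illumina sequencing-chip clusters. SNAP-549-labelled MS2 coat protein was titrated from 0.7 or 1.5 nM, doubling to 3 µM, without and then with constant ligand, in 100 mM Tris-HCl pH 7.5, 80 mM KCl, 4 mM MgCl2, BSA, DTT, yeast tRNA and Tween-20. Per-cluster binding curves were fitted to green signal normalised to red-channel RNA signal and control-cluster median Fmax. The apparent Kd is the median of the filtered fits.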

[1] = designed as: OFF switch for flavin mononucleotide, no ligand
[2] = ligand present: flavin mononucleotide, designed as: OFF switch for flavin mononucleotide
[3] = designed as: ON switch for flavin mononucleotide, no ligand
[4] = ligand present: flavin mononucleotide, designed as: ON switch for flavin mononucleotide

| Sequence | apparent Kd [1] [nM] | apparent Kd [2] [nM] | apparent Kd [3] [nM] | apparent Kd [4] [nM] |
| --- | --- | --- | --- | --- |
| AAUAACAGAGGAUAUACUAUUUUAUGUAUUUAUUAUUUUAAACAUGAGGAUCACCCAUGUAGAAGGCUGAGUAA | 23.8 | 21.3 |  |  |
| AAAUUUAACGAAGGAUAUGCUGACAUGAGGAUCACCCAUGUGUGCCUUGUGUUACUGACUCGGAAGCAGAAGGUCGUAUACAUA | 400 | 552 |  |  |
| AGUGUCAUCGAGAAGGCCUCAUUAACAUGAGGAUCACCCAUGUAAUAUGGGAGGAUAUCGAUGAUACAGCUACGUUUCGUAGCA |  |  | 216 | 55.2 |
| AAAAAACAUGAGGAUCACCCAUGUCAGGAUAUCCUAAAAAAAAAAAAAAAAAAAAAAAGGAGAAGGGACAUAAA | 119 | 309 |  |  |
| UUUAGGAGUCAAGGAUAUGCUACCGUUUCGGUAGCAGAAGGUGAUCACAUGAGGAUCACCCAUGUAUGCAUGCGUGAGCGUGCU |  |  | 50.1 | 623 |
| AAAAAGGUAGGAUAUACGAGGAGAAAUAAUAAAUAAAUAAAACAUGAGGAUCACCCAUGUAGAAGGACCAAAAA | 26.1 | 26.8 |  |  |
| CCAGAUUUCACAGGAUAUAUUGAUGACAUGAGGAUCACCCAUGUACCGGCAGUAGAAGGGUGAACGCACGUGACCACGUGCGUG |  |  | 54.1 | 14.9 |
| UUACGUACGUAUGAGGAUAUCCAUAAUAAGACAUGAGGAUCACCCAUGUAAACAAAACAAUAAUGGGAGAAGGCAUACGUACGAA |  |  | 64.1 | 101 |
| AAUAACAGAGGAUAUACUGUUUUAUGUGUUUAUUGUUUUAAACAUGAGGAUCACCCAUGUAGAAGGCUGAGUAA | 38.9 | 39 |  |  |
| AAUAUAAGAGCUGGCUCUAAAAGAACAUGAGGAUCACCCAUGUAGGAUAUCAGCACGAUAAGUGCUGAGAAGGACAACCAGCUC | 16.7 | 15.7 |  |  |
| UCCUGGCGAGGAUAUACAAAGAUUUUUUCGUUUUGUUACGAACAUGAGGAUCACCCAUGUAGAAGGUGCUGCUG | 204 | 193 |  |  |
| CCGAAUAAGCAGGAUAUCGUAUCGGAAACGAUACGAGAAGGGCUAACAUGAGGAUCACCCAUGUUCCUUAACGG | 22.1 | 23.5 |  |  |
| UGUCGGAGCAGAGGAUAUUACAUGAGGAUCACCCAUGUAUGAACCAAUAGCUGGAAACAGCAAUGUGAGAAGGCUGCUCCGACA | 5.47 | 52.3 |  |  |
| UAGUCGGAGACAGGAUAUGUGACUGCAUAGUGCACAGAAGGGUCUACAUGAGGAUCACCCAUGUCACCGACCACCAAACAACAA |  |  | 552 | 33.3 |
| AUUAUAAAGUCAGGAUAUCGGUUUAUAAUAUUACGAGAAGGGACAUGAGGAUCACCCAUGUAUUAACACUACUAUGUCAACUAA | 46.6 | 43.4 |  |  |
| CUAUUACGAGGAUAUCGUCAGAGUCACAUGAGGAUCACCCAUGUAUCCCACGGACCGGAAUGAGAAGGCGUUCAUG | 288 | 769 |  |  |
| CGCAUCUCUUCAAUUCCUUCACAUGAGGAUCACCCAUGUAGGGAGGAUAUGCAAGCCUAUUGGCGGCAGAAGGCCCUGCAAUGG | 177 | 86.9 |  |  |
| GGUAGAAACAUUAACAUGAGGAUCACCCAUGUCAAAAGAAAUGAGGAUAUCGUAUACAAUGUAUAUGAGAAGGCAUGGUCUGCC |  |  | 9.17 | 6.45 |
| GGGUACAUCGGAGGAUAUCAUGUAAAUACAUGAGGAUCACCCAUGUCGAUGGAGACAUCGGAGAUUGAGAAGGCCGAUGUACUG |  |  | 169 | 8.5 |
| GGUGCGUAUGUGAGGAUAUGCUGGUCCUUGGAUCAGCAGAAGGCACAUGAGGAUCACCCAUGUGGUGUCGUUCC | 397 | 29.3 |  |  |
| GCGCAAACGCCAAAAGGCGAAACAACAUGAGGAUCACCCAUGUAGGAUAUCGAUUGCUUUGCAGUCGAGAAGGACAUAAUGCGC | 17.1 | 16.1 |  |  |
| UGCAUGCUAGGAUAUACGAAACAUUAGGGUUCUUCGUAUGAACAUGAGGAUCACCCAUGUAGAAGGAGCGUGCU | 35.5 | 191 |  |  |
| GGAUUACAUGAGGAUCACCCAUGUGAGGAUAUCGAUGUCCUGUAAUUCGUGCGGGACUCGAGAAGGCACUUGGA | 51.3 | 168 |  |  |
| AAUAACAGAGGAUAUACUAUUUUAUGUAUUUAUUAUUUUAAACAUGAGGAUCACCCAUGUAGAAGGCUGAUUAA | 28.1 | 30.4 |  |  |

| Sequence | apparent Kd [1] [nM] | apparent Kd [2] [nM] | apparent Kd [3] [nM] | apparent Kd [4] [nM] |
| --- | --- | --- | --- | --- |
| CUACUUAGCCAGAAGGCAAGAGGUACAUGAGGAUCACCCAUGUAGUGAUUGAGGAUAUGGCAAGGUUCUAUGGUGCGUCUAGCC |  |  | 7.53 | 5.12 |
| AUUUUACAUGAGGAUCACCCAUGUUUUGGCGGGUCAGGAUAUAGAUCGGAUGAGUUCUGUCUAGAAGGGACAUGUU |  |  | 49.7 | 29.6 |
| UUGGACGUCGUAGGAUAUGUAGAAUAUUCCUACAUGAGGAUCACCCAUGUUGACAUGGAAGAAGGACAGAAGGACGAUGUCCAU |  |  | 6.97 | 5.37 |
| AUUAAUAAGUAGAAGGACGGAGAGUAUGAAGUCGUAGGAUAUACAAUAGACAUGAGGAUCACCCAUGUAUGUUGGGUGUGAAUG | 376 | 254 |  |  |
| GGUAUCCGGCAGGAUAUUGUGAGAAUCUGUAAGCGAGAAGGGCCAACAUGAGGAUCACCCAUGUACCAUUGAGA | 52.3 | 45.1 |  |  |
| GGACGUCACAUUAACAUGAGGAUCACCCAUGUGAAAACACAUGAGGAUAUGGAUCCUAAUUGGAUCCAGAAGGCAUGGACGUCC |  |  |  | 6.6 |
| AAUUAUUUACAGAAGGAGUAAGAUUAUGUAUUACUAGGAUAUGUUCACAUGAGGAUCACCCAUGUACUAGUUGGUUUUUUAUGU | 10.5 | 17.1 |  |  |
| GGAGAACAUGAGGAUCACCCAUGUGAGCGGUAGCUAGGAUAUGCGGGAAGGAAGAGAGAAGCAGAAGGAGUCGGUA |  |  | 36.1 | 22.9 |
| GAUCGUUUAGAGGAUAUCGUGCUAAACAUUACAUGAGAAGGCUAGACAUGAGGAUCACCCAUGUAUGCUCGUGA | 15.5 | 17.1 |  |  |
| GGUGGACAUGAGGAUCACCCAUGUGAGGAUAUCGGCUAUCUACUCGCUGACGGUUGCUCGAGAAGGCACAUUGU | 126 | 206 |  |  |
| AAGAAGUGAGGAUAUGCUGCUCGUCACUUGCGUGAUGAGUAGCAGAAGGCACAUGAGGAUCACCCAUGUGGAAG | 33.9 | 47.8 |  |  |
| CCGGAUACGGGUAGCCUGACAUGAGGAUCACCCAUGUAAUACGAGGAUAUGGAUCCUAAUUGGAUCCAGAAGGUGUCAGGCUAC |  |  | 1310 | 734 |
| GCUUGAGCAGGAUAUACAUGAGGAUCACCCAUGUUGAGCUUGAGGAUCUUCGAGUUCGGUAGAAGGGUUCGAGU | 22.1 | 59.5 |  |  |
| AUAAUGCGAGGAUAUACAUGAGGAUCACCCAUGUAAUUCAAUCGGAGAGCCACAUUUCGUAGAAGGUGCAUUAA | 15.7 | 21.4 |  |  |
| GCUGUAAGAGGAUAUACAUGGUAUUGACUGGCACCGGUUAGACAUGAGGAUCACCCAUGUAGAAGGCUUGUAUG | 86.3 | 248 |  |  |
| UGUUUUCAUGUAGGAUAUGCUUGUCGUAGAUACGCAGAAGGACAUGAGGAUCACCCAUGUUAAUGCGACAGAUUUUAGUUUCUU | 19.6 | 62 |  |  |
| GCUAAUUAGUGAGGAUAUACAUAAUUUAUUACUGUAGAAGGCACAAACCUCAAGACAUGAGGAUCACCCAUGUGGUAUUUAAGC | 151 | 394 |  |  |
| CCAUGUUAGCAGGAUAUGCAAUAAAUCUUUUAAGCAGAAGGGCUUACAUGAGGAUCACCCAUGUAUAAUUUCAA | 50.3 | 116 |  |  |
| CUGGAAUACAGACAUGAGGAUCACCCAUGUUUAAGGGAGGCACAGGAUAUGUCGACGCACCAUAGACAGAAGGGUGACUUGCUU |  |  | 47.8 | 20.3 |
| AUCAGCUCGCCAGGAUAUACGUCACUGCGUCAGCAGUGUGGUAAGAUCACAUGAGGAUCACCCAUGUAGAAGGGACGAGCUGAU | 10.3 | 69.2 |  |  |
| UUAUUUAUACAAGGAUAUCAAUUAUAUACACAUCCUACAUGAGGAUCACCCAUGUUUUAUUUUUUUGAGAAGGUGUAUUGUGGG |  |  | 92.3 | 109 |
| GCCAUCAUAUGAGGAUAUGACACCGAAACGGUGUCAGAAGGCAUGUCGAUAGACAUGAGGAUCACCCAUGUUUAGAUGAUGGCA |  |  | 104 | 21.5 |
| GGUGCUAUGUAGAAGGCAGAUCUGAUUCAGAUCUGAGGAUAUACAUGAGGAUCACCCAUGUUAUGCACCAGCACGAGAGUGCAG | 8.07 | 14 |  |  |
| UGGUACAUCGGAGGAUAUCGUGUGUAAACAUGAGGAUCACCCAUGUCGUACGAGAGUACGUAGAUCGAGAAGGCCGAUGUACCU |  |  | 17.2 | 14.7 |
